Source: ChEMBL document CHEMBL1649256, “Comparison of assessment of oxygen consumption, Etest, and CLSI M38-A2 broth microdilution methods for evaluation of the susceptibility of Aspergillus fumigatus to posaconazole” (2009)
Converted amounts (≈) assume the structure as drawn.

Key:
Assay type in all cases: functional
Aspergillus fumigatus [1] = test: Antimicrobial activity against Aspergillus fumigatus isolate 45 after 24 hrs by Etest; details: isolate 45, 24 h
Aspergillus fumigatus [2] = test: Antimicrobial activity against Aspergillus fumigatus isolate 45 by CLSI M38-A2 broth microdilution method
Aspergillus fumigatus [3] = test: Antimicrobial activity against Aspergillus fumigatus isolate 10 after 24 hrs by Etest; details: isolate 10, 24 h
In short: (§1)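 Posaconazole Etest strips placed on RPMI 1640 agar with 2% glucose, pH 7.0, and run per the strip maker's instructions. Incubation at 35°C, with the MIC read at 24 h and at 48 h.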

Aspergillus fumigatus [4] = test: Antimicrobial activity against Aspergillus fumigatus isolate 38 by oxygen consumption method
In short: (§2)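 Conidial suspension in RPMI 1640 broth, tested at two posaconazole levels (0.25 and 2 μg/ml). Agitated for 12 h at 37°C in a biological oxygen monitor. MIC derived from continuous monitoring and quantification of the available oxygen.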

Aspergillus fumigatus [5] = test: Antimicrobial activity against Aspergillus fumigatus isolate 19 by oxygen consumption method
In short: (§3)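 Conidial suspension in RPMI 1640 broth with posaconazole at 0.25 and 2 μg/ml. Tubes agitated 12 h at 37°C in a biological oxygen monitor. Available oxygen was monitored continuously, and the MIC was assigned from the oxygen quantification.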

Aspergillus fumigatus [6] = test: Antimicrobial activity against Aspergillus fumigatus isolate 34 by CLSI M38-A2 broth microdilution method
In short: (§4)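 CLSI M38-A2 broth microdilution with posaconazole. MIC taken as the lowest concentration with no visible growth at 48 h. C. parapsilosis ATCC 22019 and C. krusei ATCC 6258 were included as QC strains in every run.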

Aspergillus fumigatus [7] = test: Antimicrobial activity against Aspergillus fumigatus isolate 29 after 48 hrs by Etest; details: isolate 29, 48 h
In short: (§5)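 Etest strips on RPMI 1640 agar with 2% glucose, pH 7.0, run per manufacturer's instructions. Incubated at 35°C; MIC read at 48 h.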

Aspergillus fumigatus [8] = test: Antimicrobial activity against Aspergillus fumigatus isolate 5 after 24 hrs by Etest; details: isolate 5, 24 h
Aspergillus fumigatus [9] = test: Antimicrobial activity against Aspergillus fumigatus isolate 38 by CLSI M38-A2 broth microdilution method; in short: as §4
Aspergillus fumigatus [10] = test: Antimicrobial activity against Aspergillus fumigatus isolate 39 after 48 hrs by Etest; details: isolate 39, 48 h
In short: (§6)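 Posaconazole Etest strips on RPMI 1640 agar with 2% glucose, pH 7.0, run per the strip maker's instructions. Incubated at 35°C. MIC read at 24 h and at 48 h, matching the time in each line.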

Aspergillus fumigatus [11] = test: Antimicrobial activity against Aspergillus fumigatus isolate 15 after 24 hrs by Etest; details: isolate 15, 24 h; in short: as §1
Aspergillus fumigatus [12] = test: Antimicrobial activity against Aspergillus fumigatus isolate 6 by CLSI M38-A2 broth microdilution method
Aspergillus fumigatus [13] = test: Antimicrobial activity against Aspergillus fumigatus isolate 44 by CLSI M38-A2 broth microdilution method
Aspergillus fumigatus [14] = test: Antimicrobial activity against Aspergillus fumigatus isolate 24 by CLSI M38-A2 broth microdilution method
In short: (§7)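 Reference broth microdilution per CLSI M38-A2. MIC read as absence of visible growth at 48 h. C. parapsilosis ATCC 22019 and C. krusei ATCC 6258 QC strains run in each test session.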

Aspergillus fumigatus [15] = test: Antimicrobial activity against Aspergillus fumigatus isolate 46 by oxygen consumption method
Aspergillus fumigatus [16] = test: Antimicrobial activity against Aspergillus fumigatus isolate 43 after 48 hrs by Etest; details: isolate 43, 48 h; in short: as §6
Aspergillus fumigatus [17] = test: Antimicrobial activity against Aspergillus fumigatus isolate 28 after 48 hrs by Etest; details: isolate 28, 48 h; in short: as §5
Aspergillus fumigatus [18] = test: Antimicrobial activity against Aspergillus fumigatus isolate 39 after 24 hrs by Etest; details: isolate 39, 24 h; in short: as §6
Aspergillus fumigatus [19] = test: Antimicrobial activity against Aspergillus fumigatus isolate 14 by oxygen consumption method; in short: as §3
Aspergillus fumigatus [20] = test: Antimicrobial activity against Aspergillus fumigatus isolate 31 after 48 hrs by Etest; details: isolate 31, 48 h; in short: as §5
Aspergillus fumigatus [21] = test: Antimicrobial activity against Aspergillus fumigatus isolate 7 by oxygen consumption method
Aspergillus fumigatus [22] = test: Antimicrobial activity against Aspergillus fumigatus isolate 18 after 24 hrs by Etest; details: isolate 18, 24 h; in short: as §1
Aspergillus fumigatus [23] = test: Antimicrobial activity against Aspergillus fumigatus isolate 2 after 24 hrs by Etest; details: isolate 2, 24 h; in short: as §1
Aspergillus fumigatus [24] = test: Antimicrobial activity against Aspergillus fumigatus isolate 49 by CLSI M38-A2 broth microdilution method
Aspergillus fumigatus [25] = test: Antimicrobial activity against Aspergillus fumigatus isolate 28 by CLSI M38-A2 broth microdilution method; in short: as §7
Aspergillus fumigatus [26] = test: Antimicrobial activity against Aspergillus fumigatus isolate 25 by oxygen consumption method
In short: (§8)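 Conidial suspension in RPMI 1640 broth, 1.5 ml, with two drug concentrations (0.25 and 2 μg/ml). Tubes agitated 12 h at 37°C in a biological oxygen monitor. Available oxygen monitored continuously and quantified to assign the MIC.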

Aspergillus fumigatus [27] = test: Antimicrobial activity against Aspergillus fumigatus isolate 1 by oxygen consumption method; in short: as §3
Aspergillus fumigatus [28] = test: Antimicrobial activity against Aspergillus fumigatus isolate 17 after 48 hrs by Etest; details: isolate 17, 48 h; in short: as §1
Aspergillus fumigatus [29] = test: Antimicrobial activity against Aspergillus fumigatus isolate 46 by CLSI M38-A2 broth microdilution method
Aspergillus fumigatus [30] = test: Antimicrobial activity against Aspergillus fumigatus isolate 2 after 48 hrs by Etest; details: isolate 2, 48 h; in short: as §1
Aspergillus fumigatus [31] = test: Antimicrobial activity against Aspergillus fumigatus isolate 30 by CLSI M38-A2 broth microdilution method; in short: as §7
Aspergillus fumigatus [32] = test: Antimicrobial activity against Aspergillus fumigatus isolate 24 after 48 hrs by Etest; details: isolate 24, 48 h; in short: as §5
Aspergillus fumigatus [33] = test: Antimicrobial activity against Aspergillus fumigatus isolate 29 by CLSI M38-A2 broth microdilution method; in short: as §7
Aspergillus fumigatus [34] = test: Antimicrobial activity against Aspergillus fumigatus isolate 38 after 48 hrs by Etest; details: isolate 38, 48 h; in short: as §6
Aspergillus fumigatus [35] = test: Antimicrobial activity against Aspergillus fumigatus isolate 48 after 48 hrs by Etest; details: isolate 48, 48 h
Aspergillus fumigatus [36] = test: Antimicrobial activity against Aspergillus fumigatus isolate 31 by CLSI M38-A2 broth microdilution method; in short: as §7
Aspergillus fumigatus [37] = test: Antimicrobial activity against Aspergillus fumigatus isolate 3 by CLSI M38-A2 broth microdilution method; in short: as §7
Aspergillus fumigatus [38] = test: Antimicrobial activity against Aspergillus fumigatus isolate 1 after 24 hrs by Etest; details: isolate 1, 24 h; in short: as §1
Aspergillus fumigatus [39] = test: Antimicrobial activity against Aspergillus fumigatus isolate 41 after 24 hrs by Etest; details: isolate 41, 24 h; in short: as §6
Aspergillus fumigatus [40] = test: Antimicrobial activity against Aspergillus fumigatus isolate 44 after 24 hrs by Etest; details: isolate 44, 24 h
Aspergillus fumigatus [41] = test: Antimicrobial activity against Aspergillus fumigatus isolate 36 by oxygen consumption method; in short: as §2
Aspergillus fumigatus [42] = test: Antimicrobial activity against Aspergillus fumigatus isolate 14 after 24 hrs by Etest; details: isolate 14, 24 h; in short: as §1
Aspergillus fumigatus [43] = test: Antimicrobial activity against Aspergillus fumigatus isolate 21 by oxygen consumption method; in short: as §8
Aspergillus fumigatus [44] = test: Antimicrobial activity against Aspergillus fumigatus isolate 23 by oxygen consumption method; in short: as §8
Aspergillus fumigatus [45] = test: Antimicrobial activity against Aspergillus fumigatus isolate 18 after 48 hrs by Etest; details: isolate 18, 48 h; in short: as §1
Aspergillus fumigatus [46] = test: Antimicrobial activity against Aspergillus fumigatus isolate 36 after 48 hrs by Etest; details: isolate 36, 48 h; in short: as §6

Work on CC[C@@H]([C@H](C)O)n1ncn(-c2ccc(N3CCN(c4ccc(OC[C@@H]5CO[C@@](Cn6cncn6)(c6ccc(F)cc6F)C5)cc4)CC3)cc2)c1=O [POSACONAZOLE] yielded an MIC (Aspergillus fumigatus [1]) of 0.125 µg/mL (≈ 0.178 µM), an MIC (Aspergillus fumigatus [2]) of 0.125 µg/mL (≈ 0.178 µM) and an MIC (Aspergillus fumigatus [3]) of 0.125 µg/mL (≈ 0.178 µM). For the same molecule, the MIC (Aspergillus fumigatus [4]) was no more than 0.25 µg/mL, the MIC (Aspergillus fumigatus [5]) was no less than 0.5 µg/mL and the MIC (Aspergillus fumigatus [6]) was 0.125 µg/mL (≈ 0.178 µM). It also gave an MIC (Aspergillus fumigatus [7]) of 0.25 µg/mL (≈ 0.357 µM), an MIC (Aspergillus fumigatus [8]) of 4 µg/mL (≈ 5.71 µM) and an MIC (Aspergillus fumigatus [9]) of 0.125 µg/mL (≈ 0.178 µM). For the same molecule, the MIC (Aspergillus fumigatus [10]) was 2 µg/mL (≈ 2.85 µM), the MIC (Aspergillus fumigatus [11]) was 0.06 µg/mL (≈ 0.0856 µM) and the MIC (Aspergillus fumigatus [12]) was 0.125 µg/mL (≈ 0.178 µM). It also gave an MIC (Aspergillus fumigatus [13]) of 0.06 µg/mL (≈ 0.0856 µM), an MIC (Aspergillus fumigatus [14]) of 0.125 µg/mL (≈ 0.178 µM) and an MIC (Aspergillus fumigatus [15]) of no more than 0.25 µg/mL. The MIC (Aspergillus fumigatus [16]) was 0.06 µg/mL (≈ 0.0856 µM), the MIC (Aspergillus fumigatus [17]) was 0.25 µg/mL (≈ 0.357 µM) and the MIC (Aspergillus fumigatus [18]) was 1 µg/mL (≈ 1.43 µM). It also gave an MIC (Aspergillus fumigatus [19]) of no more than 0.25 µg/mL, an MIC (Aspergillus fumigatus [20]) of 0.125 µg/mL (≈ 0.178 µM) and an MIC (Aspergillus fumigatus [21]) of no more than 0.25 µg/mL. It also gave an MIC (Aspergillus fumigatus [22]) of 0.125 µg/mL (≈ 0.178 µM), an MIC (Aspergillus fumigatus [23]) of 0.5 µg/mL (≈ 0.713 µM) and an MIC (Aspergillus fumigatus [24]) of 0.125 µg/mL (≈ 0.178 µM). For the same molecule, the MIC (Aspergillus fumigatus [25]) was 0.25 µg/mL (≈ 0.357 µM), the MIC (Aspergillus fumigatus [26]) was no more than 0.25 µg/mL and the MIC (Aspergillus fumigatus [27]) was no less than 0.5 µg/mL. The MIC (Aspergillus fumigatus [28]) was 0.25 µg/mL (≈ 0.357 µM), the MIC (Aspergillus fumigatus [29]) was 0.125 µg/mL (≈ 0.178 µM) and the MIC (Aspergillus fumigatus [30]) was 1 µg/mL (≈ 1.43 µM). For the same molecule, the MIC (Aspergillus fumigatus [31]) was 0.125 µg/mL (≈ 0.178 µM), the MIC (Aspergillus fumigatus [32]) was 0.125 µg/mL (≈ 0.178 µM) and the MIC (Aspergillus fumigatus [33]) was 0.125 µg/mL (≈ 0.178 µM). It also gave an MIC (Aspergillus fumigatus [34]) of 0.125 µg/mL (≈ 0.178 µM), an MIC (Aspergillus fumigatus [35]) of no more than 0.03 µg/mL and an MIC (Aspergillus fumigatus [36]) of 0.125 µg/mL (≈ 0.178 µM). The MIC (Aspergillus fumigatus [37]) was 1 µg/mL (≈ 1.43 µM), the MIC (Aspergillus fumigatus [38]) was 8 µg/mL (≈ 11.4 µM) and the MIC (Aspergillus fumigatus [39]) was no more than 0.03 µg/mL. It also gave an MIC (Aspergillus fumigatus [40]) of no more than 0.03 µg/mL, an MIC (Aspergillus fumigatus [41]) of no more than 0.25 µg/mL and an MIC (Aspergillus fumigatus [42]) of 0.25 µg/mL (≈ 0.357 µM). For the same molecule, the MIC (Aspergillus fumigatus [43]) was no more than 0.25 µg/mL, the MIC (Aspergillus fumigatus [44]) was no more than 0.25 µg/mL and the MIC (Aspergillus fumigatus [45]) was 0.25 µg/mL (≈ 0.357 µM). The MIC (Aspergillus fumigatus [46]) was 0.06 µg/mL (≈ 0.0856 µM).
